Measurements published in ChEMBL document CHEMBL1151420 (Antimicrob Agents Chemother, 2007).
In brackets after ≈: the same amount, converted by molar mass.

Legend:
[1] = tested on: Equus caballus; test: fCmax in horse at 20 mg/kg, po administered as single dose; assay type: ADME, organism-based; design: dose 20 mg/kg, route oral; details: in vivo
Outline: (§1)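 Horses (six, A–F) were dosed once intragastrically by nasogastric tube with 20 mg/kg of crushed tablets suspended in 100 ml tap water, followed by a ≥200 ml water flush. Heparinized plasma was sampled at 0 and from 20 min to 30 h and stored at –70°C. Unbound drug was isolated by 30 kDa ultrafiltration with ganciclovir internal standard and measured by LC-MS/MS (LOQ 5 ng/ml). Parameters were derived noncompartmentally.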

[2] = tested on: Equus caballus; test: fAUC in horse at 20 mg/kg, po administered as single dose; assay type: ADME, organism-based; design: dose 20 mg/kg, route oral; details: in vivo; outline: as §1
[3] = tested on: Equid alphaherpesvirus 1; test: Antiviral activity against EHV1 assessed as inhibition of plaque formation; assay type: functional, organism-based
[4] = Mean residence time in iv dosed adult horse; assay type: ADME, organism-based, Equus caballus; details: in vivo
[5] = Oral bioavailability in horse at 20 mg/kg administered as single dose; assay type: ADME, organism-based, Equus caballus; details: in vivo
Outline: (§2)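 Single 20 mg/kg dose of crushed tablets suspended in 100 ml tap water, given by nasogastric tube and flushed with at least 200 ml water. Plasma sampled from 20 min to 30 h. Total concentration measured by HPLC-fluorescence (LOQ 50 ng/ml). Noncompartmental analysis; absolute F was calculated against the i.v. data.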

[6] = Cmax in iv dosed adult horse; assay type: ADME, organism-based, Equus caballus; design: route intravenous; details: in vivo
[7] = Total mean residence time in horse at 10 mg/kg, iv after 1 hr by two-compartmental study; assay type: ADME, organism-based, Equus caballus; design: dose 10 mg/kg, route intravenous; details: in vivo
[8] = Free mean residence time in horse at 10 mg/kg, iv after 1 hr by three-compartmental study; assay type: ADME, organism-based, Equus caballus; design: dose 10 mg/kg, route intravenous; details: in vivo
[9] = tested on: Equus caballus; test: fAUC in horse at 10 mg/kg, iv after 1 hr by three-compartmental study; assay type: ADME, organism-based; design: dose 10 mg/kg, route intravenous; details: in vivo
[10] = Solubility at pH 2.3 to 9.2; assay type: physicochemical; details: buffer
[11] = Cmax in horse at 10 mg/kg, iv after 15 mins; assay type: ADME, organism-based, Equus caballus; design: dose 10 mg/kg, route intravenous; details: in vivo
[12] = species: Equus caballus; test: Renal toxicity in horse assessed as changes in creatinine level; assay type: organism-based; details: in vivo
Outline: (§3)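 Blood was drawn once daily on the day before, the day of, and the day after drug administration. Plasma urea and creatinine were measured to assess kidney function.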

[13] = Total Cmax in horse at 10 mg/kg, iv after 1 hr by two-compartmental study; assay type: ADME, organism-based, Equus caballus; design: dose 10 mg/kg, route intravenous; details: in vivo
[14] = species: Equus caballus; test: Renal toxicity in horse assessed as changes in urea level; assay type: organism-based; details: in vivo; outline: as §3
[15] = tested on: Equus caballus; test: fCmax in horse at 10 mg/kg, iv after 1 hr by three-compartmental study; assay type: ADME, organism-based; design: dose 10 mg/kg, route intravenous; details: in vivo
[16] = Plasma concentration in horse at 20 mg/kg, po administered as single dose after 5 hrs; assay type: ADME, organism-based, Equus caballus; design: dose 20 mg/kg, route oral; outline: as §2
[17] = Distribution coefficient, log P of the compound; assay type: physicochemical; details: octanol/water

Row | Structure (SMILES) | fCmax [1] | fAUC [2] | EC50 [3] | MRT [4] | bioavailability [5] | Cmax [6] | MRT [7] | MRT [8] | fAUC [9] | solubility [10] | Cmax [11] | Activity [12] | Cmax [13] | Activity [14] | fCmax [15] | concentration at 5 h [16] | logP [17]
1 | CC(C)[C@H](N)C(=O)OCCOCn1cnc2c(=O)[nH]c(N)nc21 [VALACYCLOVIR] | 4.76 µg/mL | 14900 ng·h/mL | – | – | – | – | – | – | – | – | – | – | – | – | – | – | –
2 | Nc1nc2c(ncn2COCCO)c(=O)[nH]1 [ACYCLOVIR] | 0.4 µg/mL | 3530 ng·h/mL | 1.7 µg/mL (≈ 7.55 µM) | 7.09 h | 2.8% | 10400 ng/mL | 5.38 h | 23.1 h | 24600 ng·h/mL | 1000 µg/mL (≈ 4440 µM) | 46200 ng/mL | Non-toxic | 10700 ng/mL | Non-toxic | 10.5 µg/mL | 50 ng/mL | -1.59
